Experimental data reported in ChEMBL document CHEMBL4513216, “Probing the Open Global Health Chemical Diversity Library for Multistage-Active Starting Points for Next-Generation Antimalarials” (ACS Infect Dis, 2020).

Assay: Toxicity liver stage against HepG2, at 10uM
Assay type: cell-based
Design: test concentration 10 uM, cell line HepG2-A16-CD81EGFP
Details: human, HepG2-A16-CD81EGFP cells; read-out: INHIBITION
Procedure, shortened: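 Uninfected HepG2-A16-CD81EGFP cells, 3 × 10^3 per well, 1536-well, plated on prespotted compound at 10 μM final, parasite-free screening media added to match infected plates; puromycin 10 μM positive, DMSO 0.5% negative; run in parallel with 48 h PbLuc assay at 37 °C, 5% CO2; viability by CellTiter-Glo luminescence, normalized to controls.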

Structure (SMILES) | cytotoxicity at 10 µM [%]
CCN(CC)S(=O)(=O)c1cc(Br)ccc1OC | 0.58
O=C(O)c1cc(C2CC2)nc2c(Cl)cnn12 | 8.63
COc1ccnc(N2CCN(CC(=O)N3CCC(C)CC3)CC2)n1 | -3.63
CN(C)c1cc(CNC(=O)c2ccc(F)cc2F)ccn1 | -4.82
Cc1nn(C)c(Cl)c1C1CCCN1CC(=O)NCc1ccco1 (configuration not stated) | 1.48
CC(C)(C)c1ccc(C2(C(=O)NCCCS(C)(=O)=O)CC2)cc1 | -12.6
O=C(Cn1ccc(=O)c2ccccc21)Nc1cnccc1O | -4.08
CN(Cc1ccc(C2CC(=O)Nc3cc4[nH]ncc4cc32)o1)S(C)(=O)=O (configuration not stated) | 34.1
Cc1cnn(Cc2cc(F)ccc2F)c1NC(=O)C1COCCO1 (configuration not stated) | 21.5
COc1ccc(OCCc2cc(C3CNCCO3)nn2C)cc1 (configuration not stated) | 7.13
Cc1ccccc1C1(C(=O)NCCN2CCCC(C)C2)CCOCC1 (configuration not stated) | -2.34
O=C1[C@H]2CN(c3cnccn3)C[C@H]2CN1CC1CC1 | -108
O=C1[C@H]2CN(S(=O)(=O)c3cccs3)C[C@H]2CN1CC1CC1 | 2
COc1cccc2c1OCC(C(=O)NCc1ncc3c(n1)CCC3)C2 (configuration not stated) | -8.51
O=C(CCn1cncn1)NC1(c2cccc(Br)c2)CCC1 | -20.2
CCN1CCN(C2CCN(Cc3nc(C)c(C)o3)CC2)C1=O | -9.92
CCNC(c1cccnc1)c1ccc(F)c(F)c1 (configuration not stated) | 1.03
Cc1cccc(NC2CCN(C(=O)Nc3cccc4[nH]ccc34)CC2)n1 | -6.85
COC(=O)N1CCCN(C(=O)c2cccc3cccnc23)CC1 | 8.33
COc1ccccc1[S+]([O-])CC(=O)NCc1cc(F)cc(F)c1 (configuration not stated) | 24.3
Cc1nc(-c2nnc(SCC(=O)O)n2C(C)c2ccccc2)co1 (configuration not stated) | -6.3
COCCCN1CC2(CCCCN2C(=O)C2CCCCC2)CC1=O (configuration not stated) | 12.2
Cn1ccnc1CN1CCCN(C(=O)c2ccc(O)nc2)CC1 | -26.3

Structure (SMILES) | cytotoxicity at 10 µM [%]
NCCc1cccc(CN2CCN(c3ccccc3)C(=O)C2)c1 | 3.47
O=C1CO[C@H](c2ccc(NS(=O)(=O)c3ccccc3)cc2)[C@@H](CO)N1 | 2.17
CC(c1nc(C2CC2)no1)N1CCN(Cc2ccc(C#N)cc2)CC1 (configuration not stated) | 3.71
COC[C@@]12CCO[C@@H]1CCN(C(=O)COc1ccc(C)cc1)C2 | 1.39
Cc1cc(C(=O)N2CCOC(c3ccc(Cl)c(Cl)c3)C2)[nH]n1 (configuration not stated) | 4.55
CC(O)CN1CC(C)(C)CN(C(=O)CCc2ccccc2)CC1=O (configuration not stated) | -0.321
Cn1cc(C#N)c(=O)n(CC(O)c2ccccc2F)c1=O (configuration not stated) | -11
Cc1ccc(C(=O)NC2CCN(Cc3nc(C(C)C)no3)CC2)s1 | 3.82
Cc1nnc(SCCNC(=O)Cn2cnc3ccccc3c2=O)s1 | 4.79
CN(Cc1ccon1)CC1CCOc2ccccc2C1 (configuration not stated) | -6.95
CN1CCCN(C(=O)NCCOc2ccc3c(c2)OCO3)CC1 | -17.5
CC(C)Cc1cc(C(=O)NCc2nnc[nH]2)[nH]n1 | -2.95
Cc1nc(C(C)(C)NCc2ncc(C(C)C)o2)sc1C | 6.32
Cc1cccc(C2CCCN(C(=O)CN3CCCC3=O)C2)c1 (configuration not stated) | -0.942
Cn1ccc(C(=O)Nc2cccc(-c3ccc4c(c3)CCO4)n2)cc1=O | -1.26
O=S1(=O)COCCN1CCCOc1ccc(F)cc1 | 3.57
COCc1nc(C(=O)N2CCCC2c2noc(C(C)C)n2)cs1 (configuration not stated) | 0.866
O=c1c2sccc2nc2n1CCN(Cc1cccs1)CC2 | 4.27
O=C(NCc1cnc2n1CCN(Cc1cccs1)C2)c1ccno1 | -110
CC(C)N(CC(=O)O)Cc1cccc(Br)c1 | -8.67
CO[C@H]1CC[C@H]2[C@H]1OCCN2C(=O)c1ccc(C)nc1 | -141
CCc1nnc(CN2CCCC2Cn2cc(C)cn2)o1 (configuration not stated) | -6.64
COC1COC2(CCN(Cc3ccco3)CC2)C1 (configuration not stated) | 8.62

Structure (SMILES) | cytotoxicity at 10 µM [%]
Cc1cc(OCC(=O)N2CCCC(c3noc(C)n3)C2)no1 (configuration not stated) | -0.0722
Cc1noc(C)c1CCCNC(=O)C1CCN(C(C)C)CC1 | -7.01
Nc1nc2c(c(N3CCC(CCn4cccn4)CC3)n1)CCNCC2 | -4.17
O=C(c1ccc[nH]1)N1C[C@@H]2CC[C@H]1CN(c1ncccn1)C2 | -7.12
CCN1CCN(C(=O)CCC2CCN(C(C)CSC)CC2)CC1 (configuration not stated) | -0.0154
COc1c(CNC(c2ccccc2)c2nccn2C)c(C)nn1C (configuration not stated) | -3.16
COCC1N(C(=O)c2ccc3c(c2)OCCCO3)C2CCC1(O)CC2 (configuration not stated) | -5.3
CC(C)(Oc1ccc(C(N)=O)cc1)C(=O)N(CCC#N)CC1CCCO1 (configuration not stated) | 5.55
Cc1cccc2[nH]c(C3CCN(C(=O)c4cnc(O)cc4O)CC3)nc12 | 3.09
CC(C)OCCCNC(=O)C1CC(=O)N(c2n[nH]c3cccc(F)c23)C1 (configuration not stated) | -4.73
CCN(CC)CCCNCc1cc2cccc(C)c2[nH]c1=O | -7.06
O=S(=O)(NCC1(O)CCOc2ccccc21)c1ccc(Br)s1 (configuration not stated) | 1.43
CC(C)CC(C)NCCCN1CCCN(C)CC1 (configuration not stated) | 24.7
Cc1cc(=O)[nH]c(SC(C)C(=O)N2CCCN(C3CCCC3)CC2)n1 (configuration not stated) | -8.04
CCc1nc(C2CCCN(C(=O)c3ccc4[nH]nnc4c3)C2)no1 (configuration not stated) | 2.67
Cc1nc(C)n(CC2CCCN2CCCc2nc3ccccc3o2)n1 (configuration not stated) | -8.58
CC(=O)c1ccc(C(=O)NCc2cccnc2N2CCCC(O)C2)s1 (configuration not stated) | -0.147
O=C(c1ccc2cc[nH]c2c1)N1CCCN(Cc2cscn2)CC1 | -31.7
O=C(NCC(=O)N1CCC2(CC1)OCCO2)c1ccoc1 | -9.55
CNC(=O)C1CC2(CCN(C(=O)c3csnn3)CC2)c2ccccc21 (configuration not stated) | -154
CCc1nc(N2CCC3(CC2)OCCCC3O)ncc1C (configuration not stated) | 7.41
CC(C)CC(=O)Nc1c(-c2ccc(F)cc2)ncn1C | 5.87
COc1ccccc1C1(CNCc2ccc([S+](C)[O-])cc2)CC1 (configuration not stated) | 7.56

Structure (SMILES) | cytotoxicity at 10 µM [%]
O=C(NCCCN1CCc2ccccc2C1)c1ccccc1Cl | -13
CC(C)OCCCNC(=O)c1ccc(-c2ccco2)[nH]c1=O | -4.45
CS(=O)(=O)c1snnc1C1CCN(Cc2cccnc2)CC1 | -11.2
CN1C2(CCN(Cc3ccc(F)cc3)C2)c2ccccc2S1(=O)=O (configuration not stated) | 13.5
COc1ccc(CNc2cnn(C)c(=O)c2Cl)cc1 | -3.45
O=C(O)c1cccc(C2CCCN(S(=O)(=O)C3CC3)C2)c1 (configuration not stated) | 3.24
COCCN(CCOC)C(=O)c1cc(F)cc2[nH]cnc12 | -8
Cc1cc(-c2cc(N)c(=O)n(CC(=O)N3CCCC(C)C3)n2)c(C)o1 (configuration not stated) | 4.62
CCN1CC(C(=O)NC(C)(C)CC)CC1=O (configuration not stated) | 1.82
CC1CN(C(=O)NCCNc2cnccn2)CCO1 (configuration not stated) | 5.31
Cn1cccc1C(=O)N1C[C@@H]2CC[C@H]1CN(Cc1cscn1)C2 | 2.9
COc1ccc(CN2CC(O)CN(C(=O)CC(C)C)CC2=O)cc1 (configuration not stated) | -0.634
Cc1c(C(=O)O)nnn1Cc1cccc(C(F)(F)F)c1 | -2.93
O=c1n(Cc2cccc(C(F)(F)F)c2)nc2ncccn12 | -8.64
CCc1cc(=O)n(CC(=O)N2CCCC2)c(-c2ccccc2)n1 | 7.25
O=C(CN1CCCCC1)N1CCC(c2cc(=O)n3c(n2)CCCCC3)C1 (configuration not stated) | -32.5
Cc1cc(C(=O)N2CCCC3(COCCN(CCN(C)C)C3)C2)no1 (configuration not stated) | 3.22
Cc1ccc(NC2CCCN(CCc3ccccc3)C2)nn1 (configuration not stated) | 11.7
CN(C)CCn1ccnc1C1CCN(c2cc(N)nc(N)n2)CC1 | 0.829
N#CC1COCCN1S(=O)(=O)c1ccc2c(c1)CCC2 (configuration not stated) | 4.53
Cc1ccc(CN2CCc3[nH]nc(C(=O)N4CCNC(=O)C4)c3C2)s1 | 12
Cc1nc(CN(C)CC2CCCN2c2cccnn2)oc1C (configuration not stated) | -4.25
COc1ccc2c(c1)OC1(CCN(Cc3ccc(C)cc3)CC1)CC2=O | 7.6

Structure (SMILES) | cytotoxicity at 10 µM [%]
CSc1nnc(N(CCC#N)CCC#N)s1 | 8.95
COc1ccc(C(=O)N2C[C@@H](O)[C@H](NCCc3ncccc3C)C2)cc1 | -3.71
COCC1CC2(CCN(Cc3ccoc3)CC2)CN1Cc1ccccn1 (configuration not stated) | -98.8
CN(C)CCn1c(=O)oc2ccc(NC(=O)C3CCCO3)cc21 (configuration not stated) | 0.743
NC(=O)CN1CC(c2nc(C3CC3)no2)C1 | 5.62
CCN(CC)C1CCN(c2nccc(C3CCCC3)n2)C1 (configuration not stated) | -12.7
CC(NC(=O)N1CCC[C@H]1CO)c1noc(-c2ccccc2)n1 (some centres not stated) | -6.67
O=C(c1cccc(CN2CCCC2)c1)N1CCCC(n2cncn2)C1 (configuration not stated) | -11.9
COc1ccc(-c2noc(Cn3cc(C)cn3)n2)c(OC)c1OC | -8.42
O=C(c1ccncc1)N1CC2(CCNCC2)c2cc(Cl)ccc21 | -3.22
Cn1cc(-c2nnn3c2COC(CNCc2nccs2)C3)cn1 (configuration not stated) | -4.89
Cc1noc(C)c1C(=O)NCc1ccc(N2CCC(C)CC2)nc1 | 8.43
Cc1csc(N(C)C(=O)C(c2c(F)cccc2Cl)N(C)C)n1 (configuration not stated) | -44.3
c1ccc2ncc(CC3CNCCOC3)cc2c1 (configuration not stated) | -3.93
CN(C)C(=O)N1C[C@H]2CC[C@@H](C1)N(C(=O)c1cccc(N(C)C)c1)C2 | 0.502
Cc1cccc(CN2CCN(C(=O)c3cc(Cl)c[nH]c3=O)CC2)c1 | 1.47
COc1ccc(-n2cc3nc(N)[nH]cc-3c2=O)cc1 | 6.25
Cn1c(CN2CCCc3cc(F)cc(F)c32)cc(=O)n(C)c1=O | 17.3
Cc1cc(CN2CCN(C(=O)NCc3ccc(C)s3)CC2)on1 | -4.56
O=C(C[S+]([O-])c1ccc(F)c(F)c1)NCc1cc(F)cc(F)c1 (configuration not stated) | 5.58
